Source: ChEMBL document CHEMBL3400013, “Synthesis and biological activity evaluation of hydrazone derivatives based on a Tröger's base skeleton” (Bioorg Med Chem, 2015)
Activity calls are given as the source filed them. The calls are words filed in the database; no cut-off is given here.

System: BJ
Experiment: Selectivity index, ratio of IC50 for human BJ cells to IC50 for human K562 cells
Assay type: functional
Details: not given

SMILES | Ratio IC50
O=C(N/N=C/c1cc([N+](=O)[O-])ccc1O)c1ccc2c3c(ccc2c1)N1Cc2c(ccc4cc(C(=O)N/N=C/c5cc([N+](=O)[O-])ccc5O)ccc24)N(C3)C1 | 0.9

System: K562
Experiment: Selectivity index, ratio of IC50 for human MRC5 cells to IC50 for human K562 cells
Assay type: functional
Details: not given

SMILES | Ratio IC50
O=C(N/N=C/c1cc([N+](=O)[O-])ccc1O)c1ccc2c3c(ccc2c1)N1Cc2c(ccc4cc(C(=O)N/N=C/c5cc([N+](=O)[O-])ccc5O)ccc24)N(C3)C1 | 0.9

System: Escherichia coli
Experiment: Antimicrobial activity against Escherichia coli CCM 3954 up to 200 uM after 24 to 48 hrs by broth microdilution method
Assay type: functional, organism-based
Details: not given

SMILES | Activity
O=C(N/N=C/c1cc([N+](=O)[O-])ccc1O)c1ccc2c3c(ccc2c1)N1Cc2c(ccc4cc(C(=O)N/N=C/c5cc([N+](=O)[O-])ccc5O)ccc24)N(C3)C1 | inactive

System: not listed separately
Experiment: Metal chelating activity of the compound assessed as formation of Ca2+ complex by UV-vis spectrometry
Assay type: physicochemical
Details: not given

SMILES | Activity
O=C(N/N=C/c1cc([N+](=O)[O-])ccc1O)c1ccc2c3c(ccc2c1)N1Cc2c(ccc4cc(C(=O)N/N=C/c5cc([N+](=O)[O-])ccc5O)ccc24)N(C3)C1 | Not Active

System: Candida parapsilosis
Experiment: Antifungal activity against Candida parapsilosis up to 200 uM after 24 to 48 hrs by broth microdilution method
Assay type: functional, organism-based
Details: not given

SMILES | Activity
O=C(N/N=C/c1cc([N+](=O)[O-])ccc1O)c1ccc2c3c(ccc2c1)N1Cc2c(ccc4cc(C(=O)N/N=C/c5cc([N+](=O)[O-])ccc5O)ccc24)N(C3)C1 | inactive

System: Candida albicans
Experiment: Antifungal activity against Candida albicans up to 200 uM after 24 to 48 hrs by broth microdilution method
Assay type: functional, organism-based
Details: not given

SMILES | Activity
O=C(N/N=C/c1cc([N+](=O)[O-])ccc1O)c1ccc2c3c(ccc2c1)N1Cc2c(ccc4cc(C(=O)N/N=C/c5cc([N+](=O)[O-])ccc5O)ccc24)N(C3)C1 | inactive

System: not listed separately
Experiment: Metal chelating activity of the compound assessed as formation of Zn2+ complex by UV-vis spectrometry
Assay type: physicochemical
Details: not given

SMILES | Activity
O=C(N/N=C/c1cc([N+](=O)[O-])ccc1O)c1ccc2c3c(ccc2c1)N1Cc2c(ccc4cc(C(=O)N/N=C/c5cc([N+](=O)[O-])ccc5O)ccc24)N(C3)C1 | Active

System: BJ
Experiment: Selectivity index, ratio of IC50 for human BJ cells to IC50 for human HCT116 cells
Assay type: functional
Details: not given

SMILES | Ratio IC50
O=C(N/N=C/c1cc([N+](=O)[O-])ccc1O)c1ccc2c3c(ccc2c1)N1Cc2c(ccc4cc(C(=O)N/N=C/c5cc([N+](=O)[O-])ccc5O)ccc24)N(C3)C1 | 0.9

System: not listed separately
Experiment: Metal chelating activity of the compound assessed as formation of Mn2+ complex by UV-vis spectrometry
Assay type: physicochemical
Details: not given

SMILES | Activity
O=C(N/N=C/c1cc([N+](=O)[O-])ccc1O)c1ccc2c3c(ccc2c1)N1Cc2c(ccc4cc(C(=O)N/N=C/c5cc([N+](=O)[O-])ccc5O)ccc24)N(C3)C1 | Not Active

System: Pseudomonas aeruginosa
Experiment: Antimicrobial activity against multidrug-resistant Pseudomonas aeruginosa A/16575 up to 200 uM after 24 to 48 hrs by broth microdilution method
Assay type: functional, organism-based
Details: not given

SMILES | Activity
O=C(N/N=C/c1cc([N+](=O)[O-])ccc1O)c1ccc2c3c(ccc2c1)N1Cc2c(ccc4cc(C(=O)N/N=C/c5cc([N+](=O)[O-])ccc5O)ccc24)N(C3)C1 | inactive

System: not listed separately
Experiment: Metal chelating activity of the compound assessed as formation of Fe3+ complex by UV-vis spectrometry
Assay type: physicochemical
Details: not given

SMILES | Activity
O=C(N/N=C/c1cc([N+](=O)[O-])ccc1O)c1ccc2c3c(ccc2c1)N1Cc2c(ccc4cc(C(=O)N/N=C/c5cc([N+](=O)[O-])ccc5O)ccc24)N(C3)C1 | Active

System: K562
Experiment: Cytostatic activity against human K562 cells after 72 hrs by MTT assay
Assay type: functional, cell-based
Details: K562, 72 h
Method in brief: (§1)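 Cells were seeded at 25,000–30,000 per well and pre-incubated for 24 h at 37°C in 5% CO2. Four-fold compound dilutions were added in duplicate and incubated for 72 h. MTT was added for 1–4 h, and formazan was dissolved in 10% aq SDS (pH 5.5) overnight at 37°C. OD was read at 540 nm. IC50 came from dose-response curves, mean ± SD of eight independent experiments.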

SMILES | IC50
O=C(N/N=C/c1cc([N+](=O)[O-])ccc1O)c1ccc2c3c(ccc2c1)N1Cc2c(ccc4cc(C(=O)N/N=C/c5cc([N+](=O)[O-])ccc5O)ccc24)N(C3)C1 | > 100 µM

System: A549
Experiment: Cytostatic activity against human A549 cells after 72 hrs by MTT assay
Assay type: functional, cell-based
Details: A549, 72 h
Method in brief: as §1

SMILES | IC50
O=C(N/N=C/c1cc([N+](=O)[O-])ccc1O)c1ccc2c3c(ccc2c1)N1Cc2c(ccc4cc(C(=O)N/N=C/c5cc([N+](=O)[O-])ccc5O)ccc24)N(C3)C1 | > 100 µM

System: not listed separately
Experiment: Cytostatic activity against human HCT116 cells after 72 hrs by MTT assay
Assay type: functional, cell-based
Details: HCT-116, 72 h
Method in brief: as §1

SMILES | IC50
O=C(N/N=C/c1cc([N+](=O)[O-])ccc1O)c1ccc2c3c(ccc2c1)N1Cc2c(ccc4cc(C(=O)N/N=C/c5cc([N+](=O)[O-])ccc5O)ccc24)N(C3)C1 | > 100 µM

System: Nucleic Acid
Experiment: Binding affinity to DNA (unknown origin) assessed as DNA intercalation by UV-visible spectrophotometry in presence of Fe3+
Assay type: nucleic-acid assay
Details: not given

SMILES | Activity
O=C(N/N=C/c1cc([N+](=O)[O-])ccc1O)c1ccc2c3c(ccc2c1)N1Cc2c(ccc4cc(C(=O)N/N=C/c5cc([N+](=O)[O-])ccc5O)ccc24)N(C3)C1 | Active

System: BJ
Experiment: Selectivity index, ratio of IC50 for human BJ cells to IC50 for human CCRF-CEM cells
Assay type: functional
Details: pooled result: one value given for 2 cell lines, strains, targets or settings

SMILES | Ratio IC50
O=C(N/N=C/c1cc([N+](=O)[O-])ccc1O)c1ccc2c3c(ccc2c1)N1Cc2c(ccc4cc(C(=O)N/N=C/c5cc([N+](=O)[O-])ccc5O)ccc24)N(C3)C1 | 0.9

System: not listed separately
Experiment: Metal chelating activity of the compound assessed as formation of Ni2+ complex by UV-vis spectrometry
Assay type: physicochemical
Details: not given

SMILES | Activity
O=C(N/N=C/c1cc([N+](=O)[O-])ccc1O)c1ccc2c3c(ccc2c1)N1Cc2c(ccc4cc(C(=O)N/N=C/c5cc([N+](=O)[O-])ccc5O)ccc24)N(C3)C1 | Active

System: Escherichia coli
Experiment: Antimicrobial activity against multidrug-resistant Escherichia coli C/16702 up to 200 uM after 24 to 48 hrs by broth microdilution method
Assay type: functional, organism-based
Details: not given

SMILES | Activity
O=C(N/N=C/c1cc([N+](=O)[O-])ccc1O)c1ccc2c3c(ccc2c1)N1Cc2c(ccc4cc(C(=O)N/N=C/c5cc([N+](=O)[O-])ccc5O)ccc24)N(C3)C1 | inactive

System: Staphylococcus aureus
Experiment: Antimicrobial activity against methicillin-resistant Staphylococcus aureus MRSA 4591 up to 200 uM after 24 to 48 hrs by broth microdilution method
Assay type: functional, organism-based
Details: not given

SMILES | Activity
O=C(N/N=C/c1cc([N+](=O)[O-])ccc1O)c1ccc2c3c(ccc2c1)N1Cc2c(ccc4cc(C(=O)N/N=C/c5cc([N+](=O)[O-])ccc5O)ccc24)N(C3)C1 | inactive

System: CEM-DNR
Experiment: Selectivity index, ratio of IC50 for human MRC5 cells to IC50 for human CEM-DNR cells
Assay type: functional
Details: not given

SMILES | Ratio IC50
O=C(N/N=C/c1cc([N+](=O)[O-])ccc1O)c1ccc2c3c(ccc2c1)N1Cc2c(ccc4cc(C(=O)N/N=C/c5cc([N+](=O)[O-])ccc5O)ccc24)N(C3)C1 | 0.9

System: Nucleic Acid
Experiment: Binding affinity to DNA (unknown origin) assessed as DNA intercalation by UV-visible spectrophotometry in presence of Cu2+
Assay type: nucleic-acid assay
Details: not given

SMILES | Activity
O=C(N/N=C/c1cc([N+](=O)[O-])ccc1O)c1ccc2c3c(ccc2c1)N1Cc2c(ccc4cc(C(=O)N/N=C/c5cc([N+](=O)[O-])ccc5O)ccc24)N(C3)C1 | Active

System: HCT-116
Experiment: Selectivity index, ratio of IC50 for human MRC5 cells to IC50 for human HCT116 cells
Assay type: functional
Details: not given

SMILES | Ratio IC50
O=C(N/N=C/c1cc([N+](=O)[O-])ccc1O)c1ccc2c3c(ccc2c1)N1Cc2c(ccc4cc(C(=O)N/N=C/c5cc([N+](=O)[O-])ccc5O)ccc24)N(C3)C1 | 0.9

System: HCT-116
Experiment: Selectivity index, ratio of IC50 for human MRC5 cells to IC50 for human p53-/- HCT116 cells
Assay type: functional
Details: not given

SMILES | Ratio IC50
O=C(N/N=C/c1cc([N+](=O)[O-])ccc1O)c1ccc2c3c(ccc2c1)N1Cc2c(ccc4cc(C(=O)N/N=C/c5cc([N+](=O)[O-])ccc5O)ccc24)N(C3)C1 | 0.9

System: Nucleic Acid
Experiment: Binding affinity to DNA (unknown origin) assessed as DNA intercalation by UV-visible spectrophotometry in presence of Zn2+
Assay type: nucleic-acid assay
Details: not given

SMILES | Activity
O=C(N/N=C/c1cc([N+](=O)[O-])ccc1O)c1ccc2c3c(ccc2c1)N1Cc2c(ccc4cc(C(=O)N/N=C/c5cc([N+](=O)[O-])ccc5O)ccc24)N(C3)C1 | Active

System: not listed separately
Experiment: Metal chelating activity of the compound assessed as formation of Cr3+ complex by UV-vis spectrometry
Assay type: physicochemical
Details: not given

SMILES | Activity
O=C(N/N=C/c1cc([N+](=O)[O-])ccc1O)c1ccc2c3c(ccc2c1)N1Cc2c(ccc4cc(C(=O)N/N=C/c5cc([N+](=O)[O-])ccc5O)ccc24)N(C3)C1 | Not Active
